In brackets after ≈: the same amount, converted by molar mass.
Key:
[1] = WHO-TDR: Cytotoxicity; assay type: toxicity, cell-based; conditions: human, MRC5 cells
Brugia malayi = test: WHO-TDR: Lymphatic Filariasis; assay type: functional; design: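 tested at 10 µM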
Procedure, shortened: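 Values are percent inhibition and IC50 from a whole-organism screen against Brugia malayi microfilariae. The compounds, 10,000 in all, came from a diverse Life Chemicals library filtered for drug-likeness and reactive groups.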

Trypanosoma cruzi = test: WHO-TDR: Chagas disease; assay type: functional, organism-based, Homo sapiens; conditions: MRC5
Procedure, shortened: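 Intracellular amastigotes of the Trypanosoma cruzi Tulahuen CL2 beta-galactosidase strain, grown in MRC-5SV2 human lung fibroblast host cells, were tested in a whole-organism screen. The compounds came from a 10,000-member diverse Life Chemicals library that had been filtered for drug-likeness and reactive groups. Previously published standard procedures were followed, with a reference drug as positive control, and potency is reported as IC50.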

Onchocerca lienalis = test: WHO-TDR: Onchocerciasis; assay type: functional; design: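 at 12.5 µM on microfilariae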
Procedure, shortened: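 Values are reported as percent inhibition and as IC50. They come from a whole-organism screen of a 10,000-compound diverse Life Chemicals library against microfilariae of Onchocerca ochengi or Onchocerca lienalis. The screen followed previously published standard procedures, with reference drugs as positive controls.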

[2] = test system: Trypanosoma brucei brucei; test: WHO-TDR: Human African Trypanosomiasis (HAT); assay type: functional, organism-based; conditions: Squib-427
Procedure, shortened: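 Screening used a 10,000-compound diverse library supplied by Life Chemicals and filtered for drug-likeness and reactive groups. Whole bloodstream-form parasites of Trypanosoma brucei Squib 427 strain were assayed according to previously published standard procedures, with reference drugs as positive controls. The reported measure is IC50, reflecting antiparasitic potency.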

Schistosoma mansoni = test: WHO-TDR: Schistosomiasis; assay type: functional; design: concentration or dose not given beside the values
Procedure, shortened: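 Values are reported as percent inhibition and IC50. They come from a whole-organism screen of a 10,000-compound diverse Life Chemicals library against larval and/or adult worms of Schistosoma mansoni, Puerto Rican strain. The library had been filtered for drug-likeness and reactive groups.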

Plasmodium falciparum K1 = test: WHO-TDR: Malaria; assay type: functional, organism-based, Homo sapiens; conditions: Erythrocyte
Procedure, shortened: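 This whole-organism screen covered 10,000 drug-likeness-filtered and reactive-group-filtered compounds from Life Chemicals. The target was the Plasmodium falciparum K1 strain in human red blood cells, and the readout was antiplasmodial IC50.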

Leishmania infantum = test: WHO-TDR: Leishmaniasis; assay type: functional, organism-based, Mus musculus; conditions: Macrophage
Procedure, shortened: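 The screened collection came from Life Chemicals: 10,000 diverse compounds selected after filtering for drug-likeness and reactive groups. Each was tested in a whole-organism assay against Leishmania infantum MHOM/MA(BE)/67 amastigotes inside murine peritoneal macrophages, using previously published standard procedures and a reference drug as positive control. Results are IC50 values for antiparasitic potency.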

| Compound | IC50 [1] [µg/mL] | % Inhibition (Brugia malayi) [%] | IC50 (Trypanosoma cruzi) [µg/mL] | % Inhibition (Onchocerca lienalis) [%] | IC50 [2] [µg/mL] | % Inhibition (Schistosoma mansoni) [%] | IC50 (Plasmodium falciparum K1) [µg/mL] | IC50 (Leishmania infantum) [µg/mL] |
| --- | --- | --- | --- | --- | --- | --- | --- | --- |
| O=C(CCCSc1ccccc1)N(Cc1ccncc1)c1nc2c(F)cccc2s1 | > 13.1 | 0 | 0.816 (≈ 1.86 µM) | 0 | 4.15 (≈ 9.49 µM) | 0 | 9.05 (≈ 20.7 µM) | > 13.1 |
| COc1ccc(Cl)c2sc(N(CCCN(C)C)C(=O)c3ccc(Br)s3)nc12 | 6.71 (≈ 13.7 µM) | 0 | 1.77 (≈ 3.62 µM) | 0 | 5.66 (≈ 11.6 µM) | 100 | > 15.8 | 0.51 (≈ 1.04 µM) |
| O=C(CCCSc1ccc(F)cc1)Nc1nc(-c2ccccn2)cs1 | 3.76 (≈ 10.1 µM) | 0 | 0.335 (≈ 0.897 µM) | 39.33 | 0.363 (≈ 0.972 µM) | 0 | > 11.2 | > 11.2 |
| COc1cccc(-n2ccnc2SCC(=O)Nc2ccccc2C(F)(F)F)c1 | > 12.2 | 0 | > 12.2 | 0 | 0.422 (≈ 1.04 µM) | 0 | > 12.2 | > 12.2 |
| CCN(CC)CCSc1ccc(-c2ccc(Cl)cc2)nn1 | > 9.66 | 0 | > 9.66 | 0 | > 9.66 | 0 | 0.368 (≈ 1.14 µM) | > 9.66 |
| Cc1ccc2sc(N(CCN(C)C)C(=O)C3CCN(S(=O)(=O)c4cccs4)CC3)nc2c1C | 1.94 (≈ 3.84 µM) | 0 | 0.772 (≈ 1.52 µM) | 16.32 | 5.21 (≈ 10.3 µM) | 0 | 3.81 (≈ 7.51 µM) | > 16.3 |
| Fc1ccc(Nc2nc(N3CCCC3)nc(N3CCCC3)n2)cc1 | > 10.9 | 0 | 3.85 (≈ 11.7 µM) | 9.215 | 0.442 (≈ 1.35 µM) | 0 | > 10.9 | > 10.9 |
| O=C(c1c(F)cccc1F)N(Cc1ccccn1)c1nc2ccccc2s1 | 2.13 (≈ 5.58 µM) | 0 | 0.546 (≈ 1.43 µM) | 4.601 | > 11.4 | 0 | 7.58 (≈ 19.9 µM) | 3.7 (≈ 9.71 µM) |
| CCSc1ccccc1C(=O)Nc1nnc(-c2cccs2)o1 | 5.3 (≈ 16 µM) | 0 | 0.413 (≈ 1.25 µM) | 20 | 0.656 (≈ 1.98 µM) | 0 | > 9.94 | 6.77 (≈ 20.4 µM) |
| O=C(Cn1c(S(=O)(=O)Cc2ccccc2)nc2ccccc21)N1CCN(c2ccccc2)CC1 | > 14.2 | 0 | > 14.2 | 11.35 | > 14.2 | 0 | 10.9 (≈ 22.9 µM) | 0.461 (≈ 0.971 µM) |
| CCCCN(C)S(=O)(=O)c1ccc(C(=O)N2CCN(c3nc4c(C)ccc(C)c4s3)CC2)cc1 | > 15 | 16.67 | > 15 | 13.3 | > 15 | 0 | > 15 | 0.223 (≈ 0.446 µM) |
| O=C(COc1ccccc1)Oc1ccc2nc(N3CCN(c4ccccc4)CC3)sc2c1 | > 13.4 | 0 | 9.76 (≈ 21.9 µM) | 0 | > 13.4 | 0 | > 13.4 | 1.96 (≈ 4.4 µM) |
| CCc1ccccc1-n1c(C)cn2c3c(=O)n(CC(C)C)c(=O)n(C)c3nc12 | > 11.4 | 0 | > 11.4 | 20 | 0.342 (≈ 0.901 µM) | 0 | 3.29 (≈ 8.68 µM) | > 11.4 |
| CN(C)CCCN(C(=O)c1ccc(Br)s1)c1nc2ccccc2s1 | > 13.8 | 0 | 0.791 (≈ 1.86 µM) | 11.35 | 4.37 (≈ 10.3 µM) | 0 | 5.41 (≈ 12.8 µM) | > 13.8 |
| CC(=O)c1cccc(Nc2nc(Nc3ccc(F)c(Cl)c3)nc(N3CCOCC3)n2)c1 | 5.32 (≈ 12 µM) | 0 | 0.465 (≈ 1.05 µM) | 0 | 0.643 (≈ 1.45 µM) | 25 | 3.81 (≈ 8.61 µM) | > 13.3 |
| O=C(Nc1ccc2c(c1)N(C(=O)C1CC1)CCC2)c1cccc(C(F)(F)F)c1 | > 11.7 | 0 | 0.808 (≈ 2.08 µM) | 13.3 | 3.69 (≈ 9.49 µM) | 0 | 4.56 (≈ 11.7 µM) | > 11.7 |
| COc1ccccc1N1CCN(C(CNS(=O)(=O)c2c(C)cc(C)cc2C)c2cccnc2)CC1 (configuration not stated) | > 14.8 |  | 0.929 (≈ 1.88 µM) | 86.7 | 4.8 (≈ 9.71 µM) | 0 | 0.78 (≈ 1.58 µM) | > 14.8 |
| CCN(CC)c1cc(C)nc(Nc2ccc(NC(=O)c3cc4ccccc4oc3=O)cc2)n1 | > 13.3 |  | > 13.3 | 6.7 | > 13.3 | 50 | 0.412 (≈ 0.929 µM) | > 13.3 |
| CCN(CC)c1cc(C)nc(Nc2ccc(NC(=O)c3ccc(Br)o3)cc2)n1 | 2.91 (≈ 6.54 µM) |  | 0.344 (≈ 0.774 µM) | -1 | 0.942 (≈ 2.12 µM) | 66.7 | 0.638 (≈ 1.44 µM) | 4.31 (≈ 9.71 µM) |
| CN(C)S(=O)(=O)c1ccc(C(=O)Nc2nnc(SCC(=O)NCc3ccco3)s2)cc1 | 3.06 (≈ 6.36 µM) |  | 0.933 (≈ 1.94 µM) | 6.7 | 5.04 (≈ 10.5 µM) | 0 | 2.42 (≈ 5.03 µM) | 5.04 (≈ 10.5 µM) |
| O=C(CSc1ccc2nnc(-c3ccccn3)n2n1)NCC1CCCO1 (configuration not stated) | > 11.1 |  | 5.24 (≈ 14.1 µM) | 0 | 3.3 (≈ 8.9 µM) | 0 | 3.16 (≈ 8.53 µM) | 0.392 (≈ 1.06 µM) |
| CCOC(=O)c1c(NC(=O)C(C)n2c(-n3nc(C)cc3C)nc(CC)cc2=O)sc2c1CCC2 (configuration not stated) | > 14.5 |  | 0.57 (≈ 1.18 µM) | 0 | 4.64 (≈ 9.6 µM) | 0 | 2.96 (≈ 6.11 µM) | 4.7 (≈ 9.71 µM) |
| O=C(Nc1ccc2c(c1)OCCO2)c1oc2ccccc2c1NC(=O)C1c2ccccc2Oc2ccccc21 | > 15.6 |  | > 15.6 | 0 | > 15.6 | 100 | 5.04 (≈ 9.72 µM) | 5.04 (≈ 9.71 µM) |
